miR-122 sensor: inhibitors of miR-122 in Huh7 cells. actives 0.3% (n = 340,000). Huh7 miR-122 Renilla luciferase sensor, 48 h; neutral wells = 0, positive control = 100. activation (reporter increase), % at 12.5 µM. AID 602342;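 active = mean replicate activation score at least 90 and every replicate individually at or above 90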;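 note: higher luciferase means less miR-122 activity so hits act as miR-122 inhibitors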
Cneo AK release: Cryptococcus neoformans lysis via adenylate kinase release. C. neoformans lysis, adenylate kinase release luminescence, 4 h; normalised: neutral wells 0, clomiphene wells 100. lysis activity, % at 15 µM. actives 0.2% (n = 360,000). AID 651654;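 active = mean lysis activity across replicates of at least 80%, whatever share of replicates individually reach that level; inactive = mean lysis activity below 80%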
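Test system: log-phase Cryptococcus neoformans yeast cells; Quantity: yeast cell density of 5 × 10^6 cells/mL; Buffer or medium: YPD; Doses: single compound concentration per well; Timing: 4 h at 37 °C static, read 1 h later; Measured by: AK luminescence; Read-out basis: lysis from increased AK signal; Control set: Clomiphene as positive control.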
DENV2 CPE rescue: DENV2-induced cell death inhibition. DENV2-infected cells, cytopathic effect rescue, plate reader. CPE inhibition, % at 9.99 µM. actives 1.7% (n = 350,000). AID 651640; in the data active = CPE inhibition above about 20%, passing the limit was not always enough; tested in BHK-21 cells;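 note: 0% = median of neutral control wells and 100% = median of positive control wells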
E-sel inducer: E-selectin induction on HUVECs | activation, % at 7.58 µM | AID 686992 | actives 0.37% (n = 260,000) | HUVEC E-selectin immunofluorescence imaging; normalized: neutral wells 0, TNF-alpha wells 100;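 active = mean E-selectin-positive cell signal at least 10% of the positive control, reached in at least 60% of replicates, without over 20% cell loss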
Target sequence (P16581 whole entry, looked up): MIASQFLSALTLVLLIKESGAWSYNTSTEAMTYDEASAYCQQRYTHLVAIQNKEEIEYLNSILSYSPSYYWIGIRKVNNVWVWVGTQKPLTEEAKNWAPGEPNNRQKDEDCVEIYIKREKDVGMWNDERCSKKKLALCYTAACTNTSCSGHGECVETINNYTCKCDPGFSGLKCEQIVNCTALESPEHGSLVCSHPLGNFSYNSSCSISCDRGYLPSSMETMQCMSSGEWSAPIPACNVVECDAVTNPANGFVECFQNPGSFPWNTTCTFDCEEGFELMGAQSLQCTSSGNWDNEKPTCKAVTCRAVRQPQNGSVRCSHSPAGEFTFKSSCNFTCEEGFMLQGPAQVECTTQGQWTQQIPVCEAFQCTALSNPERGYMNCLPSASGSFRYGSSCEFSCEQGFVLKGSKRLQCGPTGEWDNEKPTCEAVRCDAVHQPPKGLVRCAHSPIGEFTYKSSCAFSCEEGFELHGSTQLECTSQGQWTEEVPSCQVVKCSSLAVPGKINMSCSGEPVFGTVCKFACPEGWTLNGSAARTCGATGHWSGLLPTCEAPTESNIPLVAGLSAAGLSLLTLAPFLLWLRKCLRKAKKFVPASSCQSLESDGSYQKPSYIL
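System: HUVEC / Compound: single concentration / Signal: immunofluorescence imaging / Read-out: percent E-selectin-positive cells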
Ecoli rRNA inh: selective bacterial rRNA inhibition in E. coli; E. coli WT GFP vs humanized-ribosome RFP mutants, fluorescence, 24 h; hits give low values; DMSO median 0, no signal -100; GFP signal change (wild-type ribosome), % (concentration not given with the values); actives 1.6% (n = 350,000);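 active = significant combined selectivity score with lowered wild-type GFP, culture density cut under 30%, mutant RFP and density less affected; inactive = any of these conditions unmet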
The depositor's hits bear a star; u = inconclusive; x = no result shown; ! = not active in a repeat; [ ] = remark or other dose. In the library only some 3.1% were active in any assay of this set; here they are far more common.

SMILES	miR-122 sensor	Cneo AK release	DENV2 CPE rescue	E-sel inducer	Ecoli rRNA inh
C[C@@H]1CCCCO[C@@H](CN(C)C(=O)CCCN(C)C)[C@@H](C)CN([C@H](C)CO)C(=O)c2cc(NS(=O)(=O)c3ccc(Cl)cc3)ccc2O1	11.8[16.7 µM]	2.0	1.9	0.4	1.1
C[C@@H]1CCCCO[C@@H](CN(C)CC2CC2)[C@@H](C)CN([C@H](C)CO)C(=O)c2cc(NC(=O)Nc3ccc(F)cc3)ccc2O1	-1.3[16.7 µM]	2.1	77.8*	-0.3	3.0
COc1ccccc1CNC(=O)C[C@@H]1C[C@@H]2c3cc(NC(=O)Nc4ccccc4F)ccc3O[C@@H]2[C@H](CO)O1	11.2[16.7 µM]	102.6*	x	1.2	-1.6
CCN(CC)C(=O)C1=C(C)N(CCCN2CCCC2=O)C(=O)C(CC(=O)NCC2CCCCC2)C1 (stereo not drawn)	-0.8	-0.8	74.4*	-0.2	13.0
COc1cc(NC(=O)C(c2ccccc2)c2ccccc2)c(C(=O)O)cc1OC	-3.4	1.5	2.2	x	-23.6*
C[C@@H]1CN([C@@H](C)CO)C(=O)c2cc(C#CCN(C)C)cnc2O[C@@H]1CN(C)C(=O)c1cccnc1	-0.8[16.7 µM]	0.6	-0.9	0.8	0.3
Cc1nn(CC(=O)NCCc2cccs2)c(=O)c2nn(-c3ccccc3)c(C)c12	-3.9	-2.5	6.0	x	1.2
O=C(CSC1=NNC(c2ccccn2)S1)Nc1ccccc1 (stereo not drawn)	1.5	-0.5	-4.3	3.6	-19.4*
O=C1NC(=O)/C(=C\c2ccc(Cl)cc2Cl)N1	-8.0	2.2	-2.2	0.0	-19.5*
Cc1ccccc1S(=O)(=O)NCC[C@H]1CC[C@@H](NC(=O)Nc2cccc(Cl)c2)[C@H](CO)O1	8.5[16.7 µM]	-3.5	8.6	0.1	-3.9
CCC(C)[C@H](NC(=O)[C@@H]1Cc2ccccc2CN1)C(=O)NCc1ccc(OC)cc1 (stereo partly drawn)	-5.2	-0.6	u	x	3.3
CO[C@H]1CN(C)C(=O)c2ccc(NC(=O)NC(C)C)cc2OC[C@H](C)N(CC2CC2)C[C@H]1C	-7.1[16.7 µM]	0.1	x	-0.1	3.5
O=C(C[C@@H]1C=C[C@H](NC(=O)Nc2ccccc2F)[C@H](CO)O1)NCc1ccccc1	x	x	5.1	-0.6	-1.0
C[C@@H]1CN([C@H](C)CO)C(=O)Cc2cc(NS(=O)(=O)c3ccccc3)ccc2O[C@H]1CN(C)C(=O)Nc1ccc2c(c1)OCO2	-4.0[16.7 µM]	x	x	0.2	5.3
Cc1c(Cl)cccc1NC(=S)N1CCN(C(=O)c2ccco2)CC1	-1.5	1.0	2.1	x	-27.7*
CC(C)C#Cc1cnc2c(c1)C(=O)N([C@H](C)CO)C[C@H](C)[C@@H](CN(C)C(=O)Nc1cccc(F)c1)O2	-4.9[16.7 µM]	-1.0	6.5	-0.3	-5.6
C[C@@H]1CN([C@H](C)CO)C(=O)c2cc(C#Cc3ccc(F)cc3)cnc2O[C@@H]1CN(C)C	4.4[16.7 µM]	-0.1	81.1*	x	-0.3
COc1ccccc1N(CC(=O)N1CCCC1)S(=O)(=O)c1ccc(C)cc1	x	-6.4	54.4*	0.1	-0.5
Cn1cnc(S(=O)(=O)N2C[C@@H](O)COC[C@H]3O[C@H](CC(=O)NC4CCCC4)CC[C@@H]32)c1	1.2[16.7 µM]	-2.5	6.2	0.0	0.5
CCOC(=O)c1nc(C)sc1-c1ccnn1S(=O)(=O)c1cccc(Cl)c1	x	x	-5.2	1.3	-28.8*
CN(C)C(=O)[C@@H]1[C@@H](CO)[C@@H]2Cn3c(ccc(C4=CCCC4)c3=O)[C@@H]2N1C(=O)Cc1cccnc1	-0.9[16.7 µM]	-0.2	-8.1	-0.1	-0.1
CNC[C@H]1Oc2ccc(NS(=O)(=O)c3ccc(Cl)cc3)cc2C(=O)N([C@H](C)CO)C[C@@H]1C	1.3[16.7 µM]	-41.1	-17.9	x	7.6
CC1=[N+](C)c2c(ccc3cccnc23)C1(C)C	x	x	2.0	196.2*	-36.8
CC(=O)Nc1ccc2c(c1)Cc1cc(N3C(=O)C=CC3=O)ccc1-2	-0.2	0.7	-2.5	-0.1	-27.8*
Cc1ccccc1S(=O)(=O)N1C[C@H](O)COC[C@H]2O[C@@H](CC(=O)N3CCN(C)CC3)CC[C@@H]21	-3.4[16.7 µM]	-4.0	-2.6	0.3	-0.5
O=c1oc(-c2cc3ccccc3o2)nc2sc3c(c12)CCCC3	-0.1	-2.5	-3.7	x	-22.8*
Cc1ccc(C2CC(=O)C=C(NCc3ccccc3)C2)cc1 (stereo not drawn)	5.0	0.0	-0.9	-0.2	-31.7*
COc1ccc(CNC(=O)C[C@H]2C=C[C@H](NC(=O)c3ccc4c(c3)OCO4)[C@H](CO)O2)cc1	x	x	60.8*	-0.2	0.1
COCCNC(=O)C[C@@H]1CC[C@@H]2[C@@H](COc3ccc(NC(C)=O)cc3C(=O)N2C)O1	29.2[16.7 µM]	-3.4	0.9	0.0	4.4

Screens from PubChem BioAssay.
